TRPC4 inh – inhibitors of mouse TRPC4 channel, primary screen, Fluo4 calcium, HEK293 TRPC4beta/mu-opioid cells. Short transient receptor potential channel 4 (Mus musculus), Q9QUQ5. DAMGO-evoked Fluo4 calcium flux; active compounds read low. B-score at 10 µM. 300,000 tested, 0.39% active. AID 2247, 2010;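 active = B-score over 3 SD under the library average, no early fluorescence shift, positive overall ratio signal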
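material = TRPC4beta/mu-opioid receptor HEK293 cell line | probe or stimulus = sequential submaximal and maximal DAMGO stimulation | compound dosing = one concentration per compound | measured by = Fluo4 Ca2+ flux fluorescence | evaluation = integrated fluorescence ratio relative to baseline, converted to per-well B score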
TRPC4 act – activators of mouse TRPC4 channel, primary screen, Fluo4 calcium, HEK293 TRPC4beta/mu-opioid cells | 310,000 tested, 0.49% active | B-score at 10 µM | Short transient receptor potential channel 4 (Mus musculus), Q9QUQ5 | Fluo4 calcium fluorescence; active compounds read high;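 active = B-score above 5 SD of library B-scores, and initial fluorescence ratio not above library mean plus 5 SD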;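 also: positive B-score marks a calcium rise read as TRPC4 activation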
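Assay system – TRPC4beta and mu-opioid receptor HEK293 stable cells · Measured by – Fluo4 fluorescence, kinetic · Schedule – dye loading 45 min room temperature, 110 s kinetic read · Read-out – B-scored integrated calcium fluorescence ratio · Controls – buffer and maximal DAMGO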
Kir21 inh – inhibitors of mouse Kir2.1 inward-rectifier potassium channel; Inward rectifier potassium channel 2 (Mus musculus), P35561; HEK293-Kir2.1, FluxOR thallium flux fluorescence; active compounds read low; B-score at 10 µM; 310,000 tested, 0.85% active; AID 1672, 2009;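 active = fluorescence ratio B-score at or below minus 3 SD of library scores, with starting-brightness B-score within 2 SD, cut at about -4.2 in these data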;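 also: channel flux triggered by added potassium and thallium sulfate stimulus; B-score of peak minus minimum fluorescence over baseline after thallium stimulus; more negative B-score means stronger Kir2.1 block with less thallium influx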
TRPC4 PAM – positive allosteric modulators of TRPC4, primary screen, cell-based, mouse TRPC4beta, HEK293 mu-opioid, Fluo-4 calcium. 310,000 tested, 0.42% active. Short transient receptor potential channel 4 (Mus musculus), Q9QUQ5. DAMGO EC20, Fluo-4 Ca2+ flux; active compounds read high. B-score at 10 µM;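 active = B-score of calcium response area above 5 SD of library B-scores, with initial fluorescence ratio within 5 SD of library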
TRPC6 inhibitor – mouse TRPC6 channel inhibitors, primary screen, cell-based, HEK293, membrane potential dye | ACh-evoked depolarization; active compounds read low | B-score at 10 µM | 310,000 tested, 1.1% active;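 active = B-score under library mean minus 3 SD, initial fluorescence not abnormally high, positive integrated signal ratio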;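 also: B-score derived from integrated fluorescence ratio over the kinetic read; more negative B-score means stronger inhibition of depolarization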
Target sequence (Q61143 whole entry, looked up): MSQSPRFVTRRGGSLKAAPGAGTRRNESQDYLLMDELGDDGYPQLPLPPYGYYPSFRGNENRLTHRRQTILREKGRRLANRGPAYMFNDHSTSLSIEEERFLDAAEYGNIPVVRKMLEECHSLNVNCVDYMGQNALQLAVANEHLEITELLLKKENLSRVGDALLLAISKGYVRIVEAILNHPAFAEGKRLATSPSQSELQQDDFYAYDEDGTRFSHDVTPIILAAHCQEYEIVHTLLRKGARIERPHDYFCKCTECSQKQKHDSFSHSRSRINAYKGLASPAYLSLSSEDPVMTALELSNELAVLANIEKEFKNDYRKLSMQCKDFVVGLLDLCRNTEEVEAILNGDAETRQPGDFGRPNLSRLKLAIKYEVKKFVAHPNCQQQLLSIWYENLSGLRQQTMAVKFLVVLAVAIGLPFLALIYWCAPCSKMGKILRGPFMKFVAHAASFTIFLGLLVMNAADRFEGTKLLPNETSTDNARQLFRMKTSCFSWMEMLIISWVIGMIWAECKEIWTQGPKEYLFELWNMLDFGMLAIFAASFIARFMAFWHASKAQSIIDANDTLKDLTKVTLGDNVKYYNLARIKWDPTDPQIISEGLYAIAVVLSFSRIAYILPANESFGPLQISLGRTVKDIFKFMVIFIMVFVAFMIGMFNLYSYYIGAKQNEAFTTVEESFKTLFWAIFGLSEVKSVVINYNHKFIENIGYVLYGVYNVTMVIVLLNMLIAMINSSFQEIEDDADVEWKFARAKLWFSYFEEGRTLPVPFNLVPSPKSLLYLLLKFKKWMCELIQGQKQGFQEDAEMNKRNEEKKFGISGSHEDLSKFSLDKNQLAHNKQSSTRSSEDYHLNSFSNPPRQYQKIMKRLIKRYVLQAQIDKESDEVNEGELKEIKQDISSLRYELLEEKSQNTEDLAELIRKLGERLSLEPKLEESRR
TRPC6 act – mouse TRPC6 channel activators, primary screen, cell-based, HEK293, membrane potential dye | Short transient receptor potential channel 6 (Mus musculus), Q61143 | HEK293-TRPC6 membrane potential dye fluorescence; active compounds read high | B-score at 10 µM | 310,000 tested, 0.13% active | AID 2550, 2010;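 active = B-score of the integrated fluorescence ratio above library mean plus 3 SD, and starting fluorescence ratio within library mean plus 5 SD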;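 also: higher score means more depolarization so channel activation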
TRPC4 sel inh 2 – second check of whether TRPC6 inhibitors also affect mouse TRPC4. shares compounds with TRPC6 inhibitor. HEK293 TRPC4/MOR, membrane potential dye fluorescence; channel activated by saturating DAMGO dose. inhibition, % at 10 µM. 920 tested, 42% active. AID 2776;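 active = compounds whose fluorescence signal differed from control wells by over 3 SD, either direction, in both duplicate plates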
TRPC4 spec – mouse TRPC4 modulation by TRPC6 hits, confirmation, selectivity assay for TRPC6 inhibitor project, cell-based, HEK293 TRPC4/mu-opioid, membrane potential dye | shares compounds with TRPC6 inhibitor | membrane potential fluorescence | activity change, negative = inhibition, % at 10 µM | 920 tested, 61% active | AID 2777, 2010;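 active = rise or fall in signal beyond 3 SD of buffer-only wells in both replicate plates, either sign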;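 also: integrated kinetic ratio of fluorescence range over baseline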
HEK293 MPD ctr 2-1 – nonspecific membrane potential effects, parental HEK293, confirmation, counter-screen for TRPC6 inhibitor project, cell-based, second counter screen; signal change vs control, % at 10 µM; parental HEK293 membrane potential dye fluorescence; maximal acetylcholine challenge after compound addition; 920 tested, 31% active; AID 2779, 2010; shares compounds with TRPC6 inhibitor;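 active = membrane potential signal moving either way by over 3 SD of the maximum-effect control, in both duplicate plates, meaning non-specific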
HEK293 MPD ctr-1 – membrane potential modulation in parental HEK293, confirmation, counter-screen for TRPC6 inhibitor project, cell-based. AID 2780, 2010. membrane potential signal change, % at 10 µM. shares compounds with TRPC6 inhibitor. parental HEK293 membrane potential dye fluorescence. 920 tested, 60% active;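 active = membrane potential signal shifting up or down by more than 3 SD of buffer-only wells, on both duplicate plates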
HEK293 MPD ctr-2 – parental HEK293 membrane potential modulation, confirmation, counter-screen for TRPC6 modulator project, cell-based. shares compounds with TRPC6 inhibitor. membrane potential dye fluorescence. membrane potential signal change, % at 10 µM. 2,400 tested, 51% active. AID 488924, 2010;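 active = membrane potential signal moves up or down beyond 5 SD from buffer-only wells, on both duplicate plates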
HEK293 MPD ctr 2-2 – second counter-screen for TRPC6 modulators: effect in parental HEK293 cells; 2,400 tested, 14% active; shares compounds with TRPC6 inhibitor; inhibition, % at 10 µM; membrane potential dye fluorescence; after compound, maximal acetylcholine stimulation; AID 488926;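 active = membrane potential signal drops by more than 5 SD from the mean control signal, in both duplicate plates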
TRPC4 ctr mod – TRPC4 modulation by TRPC6 hit compounds, confirmation, selectivity assay for TRPC6 modulator project, cell-based, HEK293 TRPC4/mu-opioid, membrane potential dye, mouse; 2,400 tested, 69% active; membrane potential fluorescence; shares compounds with TRPC6 inhibitor; AID 488927, 2010; percent change from control (negative = decrease, positive = increase), % at 10 µM;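 active = membrane potential signal moved up or down beyond 5 SD of buffer control wells, in both duplicate plates, actives on both sides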
TRPC4/MOR inh 2 – second selectivity test of TRPC6 modulators against mouse TRPC4; inhibition, % at 10 µM; shares compounds with TRPC6 inhibitor; 2,400 tested, 55% active; AID 488928; HEK293 TRPC4/mu-opioid, membrane potential dye fluorescence; stimulated with maximal-effect DAMGO;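 active = drop in membrane potential signal beyond 5 SD of the control wells in both duplicate plates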;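 also: TRPC4 counter screen for TRPC6 hits run under conditions tuned for TRPC6 not TRPC4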
TRPC6 block conf – mouse TRPC6 channel inhibitors, confirmation, HEK293 cells, membrane potential dye, duplicate. shares compounds with TRPC6 inhibitor. ACh-evoked depolarization. inhibition, % at 10 µM. 3,300 tested, 43% active. AID 488960, 2010;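 active = fluorescence ratio falls more than 5 SD below the full-stimulation control mean, in both duplicate runs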;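 also: integrated fluorescence ratio of peak minus minimum over baseline after agonist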
TRPC6 act confirm – mouse TRPC6 channel activators, confirmation, HEK293 cells, membrane potential dye, duplicate; shares compounds with TRPC6 inhibitor; HEK293-TRPC6 membrane potential dye fluorescence, FDSS; activation, % at 10 µM; 2,800 tested, 11% active;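 active = ratio signal rise beyond 5 SD above unstimulated control wells' mean, seen in both duplicate runs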
Each line names hits and unclear results; the compound was inactive in the other large screens (follow-up assays come after a bar, where shown). Only some compounds are listed: those with a hit (about 2.9% of all), similar ones and a draw of the others.

CN(C)CCCN(C(=O)c1ccc(C(=O)c2ccccc2)cc1)c1nc2c(F)cccc2s1	TRPC6 inhibitor -6.2 | HEK293 MPD ctr-2 inactive | HEK293 MPD ctr 2-2 inactive | TRPC4 ctr mod inactive | TRPC4/MOR inh 2 82% | TRPC6 block conf 60% | TRPC6 act confirm inactive
O=C(CCC(=O)N1CCOc2ccc(Cl)cc21)NCCCN1CCN(c2ccccc2F)CC1	none
CC(C)(C)OC(=O)N1CCC(CNC(=O)c2ccc(F)cc2)CC1	none
CCOC(=O)N1CCC(N2CCN(CCC(C)C)C(CCO)C2)CC1 (stereo not drawn)	TRPC6 inhibitor -7.6 | TRPC4 sel inh 2 inactive | TRPC4 spec 9.0% | HEK293 MPD ctr 2-1 -4.0% | HEK293 MPD ctr-1 1.5% | TRPC6 block conf 64%
O=C1NC(Cc2c[nH]c3ccccc23)C(=O)N1Cc1cccc2ccccc12 (stereo not drawn)	none
CCOc1ccc(NS(=O)(=O)c2ccc(C(=O)N(C)CC(=O)Nc3ccc(C)cc3)cc2)cc1	none
c1ccc(-c2nc3c(ccc4ccccc43)[nH]2)nc1	TRPC6 inhibitor -6.24 | HEK293 MPD ctr-2 inactive | HEK293 MPD ctr 2-2 inactive | TRPC4 ctr mod -9.0% | TRPC4/MOR inh 2 28.0% | TRPC6 block conf inactive | TRPC6 act confirm inactive
COc1ccc(OC)c(NC(=O)CC2C(=O)NCCN2C(=O)Nc2cccc(Cl)c2)c1 (stereo not drawn)	TRPC6 inhibitor -5.93 | HEK293 MPD ctr-2 inactive | HEK293 MPD ctr 2-2 inactive | TRPC4 ctr mod -14.0% | TRPC4/MOR inh 2 29.0% | TRPC6 block conf inactive | TRPC6 act confirm inactive
CCn1cc(C(=O)N2CCCC(N3CCN(c4ccccc4C)CC3)C2)cn1 (stereo not drawn)	none
COc1ccc(-n2c(SCC(=O)NCC3CCCO3)nc3c(c2=O)SC(C)C3)cc1 (stereo not drawn)	none
C=CCNCCOc1c(C)cc(C)cc1Cl	none
COC(=O)c1[nH]c2ccccc2c1NC(=O)c1c(F)cccc1F	none
CCOC(=O)C1CCCN(C(=O)c2sc3nc(C)nc(N(CC)CC)c3c2C)C1 (stereo not drawn)	TRPC6 inhibitor -5.2 | HEK293 MPD ctr-2 110% | HEK293 MPD ctr 2-2 inactive | TRPC4 ctr mod 22% | TRPC4/MOR inh 2 36% | TRPC6 block conf 38%
O=C(Nc1ccc2oc(=O)ccc2c1)c1cccnc1	TRPC6 inhibitor -6.3 | HEK293 MPD ctr-2 -180% | HEK293 MPD ctr 2-2 inactive | TRPC4 ctr mod -31% | TRPC4/MOR inh 2 inactive | TRPC6 block conf inactive | TRPC6 act confirm inactive
CN(CCC#N)C(=S)Nc1ccc(S(=O)(=O)N2CCOCC2)cc1	none
CCC[n+]1c2ccccc2cc2ccccc21	TRPC6 inhibitor -12 | HEK293 MPD ctr-2 -176% | HEK293 MPD ctr 2-2 84% | TRPC4 ctr mod -91% | TRPC4/MOR inh 2 66% | TRPC6 block conf 68% | TRPC6 act confirm inactive
COCCNC(=S)Nc1ccccc1Cc1ccccc1	none
COC(=O)c1ccc(OC(=O)C2CSC3(C)CCC(=O)N23)cc1 (stereo not drawn)	none
CCOc1ccc(NC(=O)CN(C)C(=O)C2=COCCO2)cc1OCC	none
CCOc1cc(S(=O)(=O)N2CCN(C(=O)c3ccco3)CC2)ccc1F	TRPC4 PAM 22, TRPC6 inhibitor -5.7 | HEK293 MPD ctr-2 inactive | HEK293 MPD ctr 2-2 inactive | TRPC4 ctr mod 42% | TRPC4/MOR inh 2 inactive | TRPC6 block conf 38%
CSc1nc(SCC(N)=O)c2c3c(sc2n1)CN(C)CC3	TRPC6 inhibitor -11 | HEK293 MPD ctr-2 -210% | HEK293 MPD ctr 2-2 68% | TRPC4 ctr mod -38% | TRPC4/MOR inh 2 47% | TRPC6 block conf inactive | TRPC6 act confirm inactive
O=[N+]([O-])c1ccc(CN2CCOCCOCCN(Cc3ccc([N+](=O)[O-])cc3)CCOCC2)cc1	TRPC6 inhibitor -5.51 | HEK293 MPD ctr-2 inactive | HEK293 MPD ctr 2-2 inactive | TRPC4 ctr mod -11.5% | TRPC4/MOR inh 2 74.0% | TRPC6 block conf 46.0% | TRPC6 act confirm inactive
NC(=O)C1=C[C@@H](c2ccc(C(F)(F)F)cc2)C[C@@H](OCc2ccc(CO)cc2)O1	none
N#Cc1cccc(C(c2nnnn2CCc2ccccc2)N2CCN(C3CCCCC3)CC2)c1 (stereo not drawn)	TRPC6 inhibitor -5.04 | HEK293 MPD ctr-2 inactive | HEK293 MPD ctr 2-2 inactive | TRPC4 ctr mod inactive | TRPC4/MOR inh 2 70.5% | TRPC6 block conf 54.0% | TRPC6 act confirm inactive
